Assays:
[1] = biological target: T1, Melatonin receptor type 1A (Homo sapiens, UniProt P48039); test: Displacement of 2-[125I]iodomelatonin from human MT1 receptor expressed in CHO cells; assay type: cell-based
Summary of the method: (§1)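 Membranes from CHO cells stably expressing human MT1 or MT2, grown in DMEM with 10% fetal calf serum, homogenized in Tris/EDTA and pelleted at 95,000g. Incubated with 20 pM 2-[125I]-iodomelatonin and test drug in 50 mM Tris/HCl pH 7.4, 5 mM MgCl2, 120 min at 37 °C. Stopped by filtration onto PEI-soaked GF/B filters. Ki = IC50/(1+[L]/KD) from seven-concentration curves.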

[2] = biological target: T2, Melatonin receptor type 1B (Homo sapiens, UniProt P49286); test: Displacement of 2-[125I]iodomelatonin from human MT2 receptor expressed in CHO cells; assay type: cell-based; summary of the method: as §1
T2 sequence (P49286 whole entry): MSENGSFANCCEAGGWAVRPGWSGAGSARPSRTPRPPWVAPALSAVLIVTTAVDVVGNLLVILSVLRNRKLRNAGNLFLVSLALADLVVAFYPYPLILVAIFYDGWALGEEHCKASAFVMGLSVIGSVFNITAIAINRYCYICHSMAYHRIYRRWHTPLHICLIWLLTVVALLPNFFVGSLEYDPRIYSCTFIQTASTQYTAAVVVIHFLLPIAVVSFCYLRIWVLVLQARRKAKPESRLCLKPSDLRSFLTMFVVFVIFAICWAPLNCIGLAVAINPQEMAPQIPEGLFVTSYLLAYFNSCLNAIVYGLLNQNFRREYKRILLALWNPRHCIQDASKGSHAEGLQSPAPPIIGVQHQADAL

[3] = biological target: T1, Melatonin receptor type 1A; test: Agonist activity at human MT1 receptor expressed in CHO cells by [35S]GTPgamma binding assay; assay type: functional, cell-based
[4] = biological target: T2, Melatonin receptor type 1B; test: Agonist activity at human MT2 receptor expressed in CHO cells by [35S]GTPgamma binding assay; assay type: functional, cell-based
Homo sapiens = organism: Homo sapiens; test: Selectivity ratio of Ki for human MT2 receptor to Ki for human MT1 receptor

T1 sequence (P48039 whole entry): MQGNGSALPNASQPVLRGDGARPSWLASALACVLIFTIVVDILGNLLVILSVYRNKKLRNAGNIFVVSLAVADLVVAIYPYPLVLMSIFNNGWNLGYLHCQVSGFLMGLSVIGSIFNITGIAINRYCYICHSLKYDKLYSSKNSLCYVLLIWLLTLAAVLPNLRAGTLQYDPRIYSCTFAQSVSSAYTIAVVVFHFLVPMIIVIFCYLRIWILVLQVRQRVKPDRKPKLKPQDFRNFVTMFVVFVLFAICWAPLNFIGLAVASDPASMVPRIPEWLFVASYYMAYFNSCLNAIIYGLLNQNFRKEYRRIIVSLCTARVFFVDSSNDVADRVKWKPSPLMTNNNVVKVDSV

| Compound | Ki [1] [nM] | Ki [2] [nM] | EC50 [3] [nM] | EC50 [4] [nM] | Ratio Ki (Homo sapiens) |
| --- | --- | --- | --- | --- | --- |
| CC(=O)NCCc1cccc2ccc(OCCCCOc3ccc(-c4ccc(CO)cc4)cc3)cc12 | 0.09 | 6.53 | 2.37 | 26 | 72 |
| CC(=O)NCCc1cccc2ccc(-c3ccc4cccc(CCNC(C)=O)c4c3)cc12 | – | – | – | – | 70 |
| CC(=O)NCCc1cccc2ccc(OCCCCOc3ccc4cccc(CCNC(=O)c5ccco5)c4c3)cc12 | 0.64 | 11.8 | 11.2 | – | 18 |
| CC(=O)NCCc1cccc2ccc(OCCCCOc3ccc4scc(CCNC(C)=O)c4c3)cc12 | 3.47 | 16.9 | 1.94 | 20.6 | 5 |
| CC(=O)NCCc1cccc2ccc(OCCCCOc3ccc4cccc(CC(=O)O)c4c3)cc12 | 9.1 | 45.8 | 3.14 | – | 5 |
| COC(=O)c1ccc(-c2ccc(OCCCCOc3ccc4cccc(CCNC(C)=O)c4c3)cc2)cc1 | 2.37 | 19.1 | 46.2 | – | 8 |
| CC(=O)NCCc1cccc2ccc(OCCCCOc3ccc4[nH]cc(CCNC(C)=O)c4c3)cc12 | 4.04 | 84.3 | 2.38 | – | 21 |
| C=CCC(=O)NCCc1cccc2ccc(OCCCCOc3ccc4cccc(CCNC(C)=O)c4c3)cc12 | 0.79 | 8.45 | 12 | – | 11 |
| O=C(NCCCc1ccc2nc(CCCCc3ccccc3)oc2c1)C1CC1 | – | – | – | – | 35 |
| CC(=O)NCCc1cccc2ccc(OCCCCOc3ccc4occ(CCNC(C)=O)c4c3)cc12 | 1.38 | 13.9 | 2.49 | – | 10 |
| CC(=O)NCCc1cccc2ccc(OCCCCOc3ccc4cc(C(C)C(=O)O)ccc4c3)cc12 (centres undefined) | 1.51 | 59.1 | 22 | 161 | 39 |
| O=C(NCCc1cccc2ccc(OCCCCOc3ccc4cccc(CCNC(=O)C5CC5)c4c3)cc12)C1CC1 | 1.01 | 13.6 | – | 134 | 13 |
| CC(=O)NCCc1cccc2ccc(OCCCCOc3ccc4cccc(CCNC(C)=O)c4c3)cc12 | – | – | 73 | 405 | 120 |
| COC(=O)Cc1cccc2ccc(OCCCCOc3ccc4cccc(CCNC(C)=O)c4c3)cc12 | 0.07 | 1.84 | 2.89 | – | 26 |
| C=CCC(=O)NCCc1cccc2ccc(OCCCCOc3ccc4cccc(CCNC(=O)CC=C)c4c3)cc12 | 0.92 | 10.9 | 16.1 | 40.2 | 12 |
| CC(=O)NCCc1cccc2ccc(OCCCCOc3ccc(-c4ccc(C(=O)O)cc4)cc3)cc12 | 0.55 | 51.3 | 26.1 | – | 93 |
| COC(=O)C(C)c1ccc2cc(OCCCCOc3ccc4cccc(CCNC(C)=O)c4c3)ccc2c1 (centres undefined) | 0.37 | 4.22 | 21.7 | 88 | 11 |
| CC(=O)NCCc1cccc2ccc(OCCCCOc3ccc4cccc(CCNC(=O)C5CC5)c4c3)cc12 | 1.07 | 11.1 | 9.1 | – | 10 |
| CC(=O)NCCc1cccc2ccc(OCCCCOc3ccc4c(c3)C(CCNC(C)=O)CCC4)cc12 (centres undefined) | 0.26 | 6.79 | 7.75 | – | 26 |

From ChEMBL document CHEMBL1157828, “Design, synthesis and pharmacological evaluation of novel naphthalenic derivatives as selective MT(1) melatoninergic ligands” (Bioorg Med Chem, 2010)
